The values that follow come from ChEMBL document CHEMBL1153576, “Novel ureas and thioureas of 15-membered azalides with antibacterial activity against key respiratory pathogens” (Eur J Med Chem, 2009).

Values after ≈ are worked out from the molar mass of the structure shown. Where only a bound is given, the exact number is not on record here.

What all share (type): functional
The test system of assay [1] is Streptococcus pneumoniae. In words: Antibacterial activity against constitutive macrolide-lincosamide-streptogramin-resistant Streptococcus pneumoniae after 16 to 22 hrs by broth microdilution method. Summed up: (§1)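 Two-fold serial dilutions in microdilution trays, following the CLSI dilution standard for aerobic bacteria. Medium was Mueller–Hinton broth with 5% horse serum for streptococci. Stocks were made at 5 mg/ml in DMF. Inoculum came from a direct colony suspension adjusted by turbidity to about 5 × 10⁴ CFU/well final. Incubation was at 35 °C for 16–22 h. MIC is the lowest concentration completely inhibiting growth (99% inhibition).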
For orientation: In broth dilution the organism is exposed to a series of concentrations in liquid medium.

The subject of assay [2] is Streptococcus pneumoniae. In words: Antibacterial activity against erythromycin-susceptible Streptococcus pneumoniae after 16 to 22 hrs by broth microdilution method. Summed up: (§2)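 Streptococci tested by CLSI broth microdilution in Mueller–Hinton broth with 5% horse serum, using two-fold serial dilutions. Compounds were dissolved in DMF at 5 mg/ml (stock). Inoculum was a turbidity-adjusted direct colony suspension giving about 5 × 10⁴ CFU/well. Trays were held at 35 °C for 16–22 h. MIC is the lowest concentration completely inhibiting growth (99%).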

The test system of assay [3] is Streptococcus pyogenes. In words: Antibacterial activity against efflux-mediated macrolide-resistance Streptococcus pyogenes after 16 to 22 hrs by broth microdilution method. A digest of the protocol: as §1
The next assay deals with Moraxella catarrhalis. In words: Antibacterial activity against Moraxella catarrhalis ATCC 23246 after 16 to 22 hrs by broth dilution method. A digest of the protocol:
(§3)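 Broth microdilution per the CLSI approved standard (sixth edition), using two-fold serial dilutions of compound in Mueller–Hinton broth. Stocks at 5 mg/ml in DMF. Inoculum came from a direct colony suspension adjusted by turbidity to about 5 × 10⁴ CFU/well final. Trays were incubated at 35 °C for 16–22 h. MIC is the lowest concentration completely inhibiting growth (99% inhibition).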

In assay [4] the test system is Streptococcus pneumoniae. In words: Antibacterial activity against efflux-mediated macrolide-resistant Streptococcus pneumoniae after 16 to 22 hrs by broth microdilution method. Summed up: as §1
The subject of the next assay is Enterococcus faecalis. In words: Antibacterial activity against Enterococcus faecalis ATCC 29212 after 16 to 22 hrs by broth dilution method. Summed up: as §3
The next assay deals with Haemophilus influenzae. The assay can be described thus: Antibacterial activity against Haemophilus influenzae ATCC 49247 after 16 to 22 hrs by broth dilution method. A digest of the protocol: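 Microdilution trays following the CLSI standard, with two-fold serial dilutions in supplemented broth suited to H. influenzae. DMF stocks at 5 mg/ml. Inoculum prepared from a turbidity-adjusted direct colony suspension to about 5 × 10⁴ CFU/well final. Incubated at 35 °C for 16–22 h. MIC is the lowest concentration giving complete (99%) growth inhibition.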

For assay [5], the system named is Streptococcus pyogenes. The assay can be described thus: Antibacterial activity against inducible macrolide-lincosamide-streptogramin-resistant Streptococcus pyogenes 16 to 22 hrs by broth microdilution method. Summed up: as §1
Assay [6] deals with Streptococcus pyogenes. The assay can be described thus: Antibacterial activity against erythromycin-susceptible Streptococcus pyogenes after 16 to 22 hrs by broth microdilution method. Summed up:
as §2

In another assay the test system is Escherichia coli. The assay can be described thus: Antibacterial activity against Escherichia coli ATCC 25922 after 16 to 22 hrs by broth dilution method. Summed up:
as §3

For a further assay, the system named is Staphylococcus aureus. The assay can be described thus: Antibacterial activity against Staphylococcus aureus ATCC 29213 after 16 to 22 hrs by broth microdilution method. Summed up:
as §3

As to `CC[C@H]1OC(=O)[C@H](C)[C@@H](O[C@H]2C[C@@](C)(OC)[C@@H](O)[C@H](C)O2)[C@H](C)[C@@H](O[C@@H]2O[C@H](C)C[C@H](N(C)C)[C@H]2O)[C@](C)(O)C[C@@H](C)CN(CCCN(CCC#N)C(=S)NCc2ccccc2)[C@H](C)[C@@H](O)[C@]1(C)O`, the MIC with Streptococcus pneumoniae [1] was 64 µg/mL (≈ 64.4 µM); against Streptococcus pneumoniae [2], at most 0.125 µg/mL; against Streptococcus pyogenes [3], 8 µg/mL (≈ 8.05 µM); in the assay with Moraxella catarrhalis, 1 µg/mL (≈ 1.01 µM); in the assay with Streptococcus pneumoniae [4], 16 µg/mL (≈ 16.1 µM); against Enterococcus faecalis, 32 µg/mL (≈ 32.2 µM). The MIC against Haemophilus influenzae is 4 µg/mL (≈ 4.02 µM); in the assay with Streptococcus pyogenes [5], 16 µg/mL (≈ 16.1 µM); with Streptococcus pyogenes [6], at most 0.125 µg/mL; in the assay with Escherichia coli, 16 µg/mL (≈ 16.1 µM); against Staphylococcus aureus, 1 µg/mL (≈ 1.01 µM).
Regarding `CC[C@H]1OC(=O)[C@H](C)[C@@H](O[C@H]2C[C@@](C)(OC)[C@@H](O)[C@H](C)O2)[C@H](C)[C@@H](O[C@@H]2O[C@H](C)C[C@H](N(C)C)[C@H]2O)[C@](C)(O)C[C@@H](C)CN(CCCN(CCC#N)C(=O)NCc2ccccc2)[C@H](C)[C@@H](O)[C@]1(C)O`, the MIC was 64 µg/mL (≈ 65.4 µM) in the assay with Streptococcus pneumoniae [1]; at most 0.125 µg/mL with Streptococcus pneumoniae [2]; 8 µg/mL (≈ 8.18 µM) with Streptococcus pyogenes [3]; 0.5 µg/mL (≈ 0.511 µM) against Moraxella catarrhalis; 16 µg/mL (≈ 16.4 µM) against Streptococcus pneumoniae [4]; 32 µg/mL (≈ 32.7 µM) against Enterococcus faecalis. Further, the MIC in the assay with Haemophilus influenzae was 4 µg/mL (≈ 4.09 µM); with Streptococcus pyogenes [5], 16 µg/mL (≈ 16.4 µM); in the assay on Streptococcus pyogenes [6], at most 0.125 µg/mL; in the assay on Escherichia coli, 8 µg/mL (≈ 8.18 µM); against Staphylococcus aureus it was 2 µg/mL (≈ 2.04 µM).
For `CC[C@H]1OC(=O)[C@H](C)[C@@H](O[C@H]2C[C@@](C)(OC)[C@@H](O)[C@H](C)O2)[C@H](C)[C@@H](O[C@@H]2O[C@H](C)C[C@H](N(C)C)[C@H]2O)[C@](C)(O)C[C@@H](C)CN(CCCNC(=O)NCCc2ccccc2)[C@H](C)[C@@H](O)[C@]1(C)O`, the MIC with Streptococcus pneumoniae [1] was above 64 µg/mL; against Streptococcus pneumoniae [2], at most 0.125 µg/mL; against Streptococcus pyogenes [3], 32 µg/mL (≈ 34.1 µM); against Moraxella catarrhalis, 2 µg/mL (≈ 2.13 µM); against Streptococcus pneumoniae [4], 32 µg/mL (≈ 34.1 µM); in the assay on Enterococcus faecalis, 16 µg/mL (≈ 17 µM). Further, the MIC was 16 µg/mL (≈ 17 µM) against Haemophilus influenzae; 8 µg/mL (≈ 8.52 µM) against Streptococcus pyogenes [5]; at most 0.125 µg/mL with Streptococcus pyogenes [6]; 16 µg/mL (≈ 17 µM) with Escherichia coli; 1 µg/mL (≈ 1.06 µM) against Staphylococcus aureus.
In the case of `CC[C@H]1OC(=O)[C@H](C)[C@@H](O[C@H]2C[C@@](C)(OC)[C@@H](O)[C@H](C)O2)[C@H](C)[C@@H](O[C@@H]2O[C@H](C)C[C@H](N(C)C)[C@H]2O)[C@](C)(O)C[C@@H](C)CN(CCCNC(=S)Nc2ccccc2)[C@H](C)[C@@H](O)[C@]1(C)O`, the MIC in the assay with Streptococcus pneumoniae [1] was above 64 µg/mL; against Streptococcus pneumoniae [2], at most 0.125 µg/mL; in the assay on Streptococcus pyogenes [3], 16 µg/mL (≈ 17.3 µM); with Moraxella catarrhalis it was 2 µg/mL (≈ 2.16 µM); in the assay on Streptococcus pneumoniae [4], 16 µg/mL (≈ 17.3 µM); against Enterococcus faecalis, 8 µg/mL (≈ 8.63 µM). Also, the MIC is 4 µg/mL (≈ 4.31 µM) against Haemophilus influenzae; 8 µg/mL (≈ 8.63 µM) against Streptococcus pyogenes [5]; at most 0.125 µg/mL against Streptococcus pyogenes [6]; 8 µg/mL (≈ 8.63 µM) in the assay on Escherichia coli; 0.5 µg/mL (≈ 0.539 µM) against Staphylococcus aureus.
Consider `CC[C@H]1OC(=O)[C@H](C)[C@@H](O[C@H]2C[C@@](C)(OC)[C@@H](O)[C@H](C)O2)[C@H](C)[C@@H](O[C@@H]2O[C@H](C)C[C@H](N(C)C)[C@H]2O)[C@](C)(O)C[C@@H](C)CN(CCCN(CCC#N)C(=O)Nc2ccc3ccccc3c2)[C@H](C)[C@@H](O)[C@]1(C)O`, for which the MIC was 32 µg/mL (≈ 31.5 µM) in the assay on Streptococcus pneumoniae [1]; at most 0.125 µg/mL with Streptococcus pneumoniae [2]; 8 µg/mL (≈ 7.89 µM) with Streptococcus pyogenes [3]; 1 µg/mL (≈ 0.986 µM) with Moraxella catarrhalis; 16 µg/mL (≈ 15.8 µM) in the assay on Streptococcus pneumoniae [4]; 16 µg/mL (≈ 15.8 µM) against Enterococcus faecalis. Further, the MIC is 2 µg/mL (≈ 1.97 µM) with Haemophilus influenzae; 16 µg/mL (≈ 15.8 µM) against Streptococcus pyogenes [5]; at most 0.125 µg/mL against Streptococcus pyogenes [6]; 32 µg/mL (≈ 31.5 µM) with Escherichia coli; 1 µg/mL (≈ 0.986 µM) in the assay on Staphylococcus aureus.
`CC[C@H]1OC(=O)[C@H](C)[C@@H](O[C@H]2C[C@@](C)(OC)[C@@H](O)[C@H](C)O2)[C@H](C)[C@@H](O[C@@H]2O[C@H](C)C[C@H](N(C)C)[C@H]2O)[C@](C)(O)C[C@@H](C)CN(CCCN(CCC#N)C(=S)Nc2ccccc2)[C@H](C)[C@@H](O)[C@]1(C)O`: the MIC was above 64 µg/mL against Streptococcus pneumoniae [1]; at most 0.125 µg/mL against Streptococcus pneumoniae [2]; 32 µg/mL (≈ 32.6 µM) against Streptococcus pyogenes [3]; 4 µg/mL (≈ 4.08 µM) with Moraxella catarrhalis; 32 µg/mL (≈ 32.6 µM) in the assay with Streptococcus pneumoniae [4]; above 64 µg/mL against Enterococcus faecalis. For the same compound, the MIC with Haemophilus influenzae is 16 µg/mL (≈ 16.3 µM); against Streptococcus pyogenes [5], 32 µg/mL (≈ 32.6 µM); with Streptococcus pyogenes [6], at most 0.125 µg/mL; in the assay on Escherichia coli, above 64 µg/mL; against Staphylococcus aureus, 2 µg/mL (≈ 2.04 µM).
